Laboratory results: ChEMBL document CHEMBL2321767, “Synthesis and anticonvulsant activity of bioisosteres of trimethadione, N-derivative-1,2,3-oxathiazolidine-4-one-2,2-dioxides from α-hydroxyamides” (Bioorg Med Chem, 2013)
The source made the active and inactive calls.

Assays:
Mus musculus [1] = assay: Neurotoxicity against Swiss albino mouse at 100 mg/kg, ip measured after 4 hrs by rotarod test; assay type: toxicity, organism-based; set-up: dose 100 mg/kg, route intraperitoneal; conditions: in vivo
Procedure, shortened: (§1)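 Male Swiss albino mice (18–25 g) dosed ip at 30 or 100 mg/kg in 30% PEG 400/10% water. Minimal neurotoxicity checked on the rotarod 0.5 and 4 h after dosing, as failure to keep balance on the rotating rod. Reported as affected/tested, 5 mice per group.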

Mus musculus [2] = assay: Anticonvulsant activity in Swiss albino mouse assessed as protection against maximal electric shock-induced tonic-clonic seizures at 30 mg/kg, ip measured after 0.5 hrs relative to control; assay type: functional, organism-based; set-up: dose 30 mg/kg
Procedure, shortened: (§2)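 Adult male Swiss albino mice (18–25 g) dosed ip with 30 or 100 mg/kg in 30% PEG 400/10% water, 0.01 mL/g. MES tested 0.5 and 4 h later: electroshock via ear clips. Protection means no hind-limb tonic extension. Result reported as mice protected out of mice tested (3 per group).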

Mus musculus [3] = assay: Neurotoxicity against Swiss albino mouse at 30 mg/kg, ip measured after 4 hrs by rotarod test; assay type: toxicity, organism-based; set-up: dose 30 mg/kg, route intraperitoneal; conditions: in vivo; procedure, shortened: as §1
Mus musculus [4] = assay: Anticonvulsant activity in Swiss albino mouse assessed as protection against scPTZ-induced tonic-clonic seizures at 100 mg/kg, ip measured after 0.5 hrs relative to control; assay type: functional, organism-based; set-up: dose 100 mg/kg
Procedure, shortened: (§3)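 Adult male Swiss albino mice (18–25 g) given test substance ip at 30 or 100 mg/kg in 30% PEG 400/10% water. At 0.5 or 4 h, PTZ 85 mg/kg sc (0.5% in 0.9% saline) into the posterior midline. Mice observed 30 min. Protection means no threshold seizure, i.e. no clonic spasm lasting ≥5 s. Scored as protected/tested, 2 mice per group.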

Mus musculus [5] = assay: Anticonvulsant activity in Swiss albino mouse assessed as protection against maximal electric shock-induced tonic-clonic seizures at 100 mg/kg, ip measured after 4 hrs relative to control; assay type: functional, organism-based; set-up: dose 100 mg/kg; procedure, shortened: as §2
Mus musculus [6] = assay: Anticonvulsant activity in Swiss albino mouse assessed as protection against scPTZ-induced tonic-clonic seizures at 30 mg/kg, ip measured after 0.5 hrs relative to control; assay type: functional, organism-based; set-up: dose 30 mg/kg; procedure, shortened: as §3
Mus musculus [7] = assay: Anticonvulsant activity in Swiss albino mouse assessed as protection against scPTZ-induced tonic-clonic seizures at 100 mg/kg, ip measured after 4 hrs relative to control; assay type: functional, organism-based; set-up: dose 100 mg/kg; procedure, shortened: as §3
Mus musculus [8] = assay: Anticonvulsant activity in Swiss albino mouse assessed as protection against scPTZ-induced tonic-clonic seizures at 30 mg/kg, ip measured after 4 hrs relative to control; assay type: functional, organism-based; set-up: dose 30 mg/kg; procedure, shortened: as §3
Mus musculus [9] = assay: Neurotoxicity against Swiss albino mouse at 100 mg/kg, ip measured after 0.5 hrs by rotarod test; assay type: toxicity, organism-based; set-up: dose 100 mg/kg, route intraperitoneal; conditions: in vivo; procedure, shortened: as §1
Mus musculus [10] = assay: Anticonvulsant activity in Swiss albino mouse assessed as protection against maximal electric shock-induced tonic-clonic seizures at 30 mg/kg, ip measured after 4 hrs relative to control; assay type: functional; procedure, shortened: as §2
Mus musculus [11] = assay: Toxicity against Swiss albino mouse assessed as mortality at 30 to 100 mg/kg, ip; assay type: organism-based; set-up: dose 30-100 mg/kg, route intraperitoneal; conditions: in vivo
Procedure, shortened: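 Adult male Swiss albino mice (18–25 g; 12 h light/dark cycle, free food and water) were dosed ip at 30 and 100 mg/kg in 30% PEG 400 and 10% water, 0.01 mL/g body weight. Testing was at 0.5 and 4 h in the MES, scPTZ and RotoRod assays, with deaths recorded during these assays.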

Mus musculus [12] = assay: Neurotoxicity against Swiss albino mouse at 30 mg/kg, ip measured after 0.5 hrs by rotarod test; assay type: toxicity, organism-based; set-up: dose 30 mg/kg, route intraperitoneal; conditions: in vivo; procedure, shortened: as §1
Mus musculus [13] = assay: Anticonvulsant activity in Swiss albino mouse assessed as protection against maximal electric shock-induced tonic-clonic seizures at 100 mg/kg, ip measured after 0.5 hrs relative to control; assay type: functional; procedure, shortened: as §2
Mus musculus [14] = assay: Anticonvulsant activity in ip dosed Swiss albino mouse assessed as protection against maximal electric shock-induced tonic-clonic seizures measured up to 4 hrs; assay type: functional
Procedure, shortened: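 Male Swiss albino mice given test substances ip in 30% PEG 400/10% water. Various doses, each group of six mice, tested by MES at the maximal time effect. Protection means no hind-limb tonic extension after ear-clip electroshock. ED50 and 95% confidence intervals computed by the Litchfield–Wilcoxon method.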

Mus musculus [15] = assay: Anticonvulsant activity in ip dosed Swiss albino mouse assessed as time of maximal protection against maximal electric shock-induced tonic-clonic seizures; assay type: functional
Procedure, shortened: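 Ip-dosed male Swiss albino mice (vehicle 30% PEG 400/10% water) tested in the MES test (ear-clip electroshock, endpoint abolition of hind-limb tonic extension) at several times after dosing. The maximal time effect is the time of peak protection.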

Mus musculus [16] = species: Mus musculus; assay: Ratio of trimathadione ED50 to compound ED50 for protection against maximal electric shock-induced tonic-clonic seizures in Swiss albino mouse; assay type: functional
Mus musculus [17] = species: Mus musculus; assay: Ratio of valproic acid ED50 to compound ED50 for protection against maximal electric shock-induced tonic-clonic seizures in Swiss albino mouse; assay type: functional
Mus musculus [18] = species: Mus musculus; assay: Ratio of phenytoin ED50 to compound ED50 for protection against maximal electric shock-induced tonic-clonic seizures in Swiss albino mouse; assay type: functional

Row | Compound | Activity (Mus musculus [1]) | Activity (Mus musculus [2]) | Activity (Mus musculus [3]) | Activity (Mus musculus [4]) | Activity (Mus musculus [5]) | Activity (Mus musculus [6]) | Activity (Mus musculus [7]) | Activity (Mus musculus [8]) | Activity (Mus musculus [9]) | Activity (Mus musculus [10]; route intraperitoneal) [%] | Activity (Mus musculus [11]) | Activity (Mus musculus [12]) | Activity (Mus musculus [13]) | ED50 (Mus musculus [14]) [mg/kg] | Time (Mus musculus [15]) [h] | Activity (Mus musculus [10]) | Ratio ED50 (Mus musculus [16]) | Ratio ED50 (Mus musculus [17]) | Activity (Mus musculus [13]; route intraperitoneal) [%] | Ratio ED50 (Mus musculus [18])
1 | CCCNC(=O)C(C)(C)O | Non-toxic | Active | Non-toxic | inactive | inactive | inactive | inactive | inactive | Non-toxic | 100 | Non-toxic | Non-toxic | Active | – | – | – | – | – | – | –
2 | O=C1NC(=O)C(c2ccccc2)(c2ccccc2)N1 [PHENYTOIN] | – | – | – | – | – | – | – | – | – | – | – | – | – | 5.54 | 1 | – | – | – | – | –
3 | CC1(C)OS(=O)(=O)N(CCc2ccccc2)C1=O | Non-toxic | Active | Non-toxic | Active | Active | Active | Active | inactive | Non-toxic | – | Non-toxic | Non-toxic | Active | 91.1 | 2 | Active | – | – | – | –
4 | CC1(C)OS(=O)(=O)N(Cc2ccccc2)C1=O | Non-toxic | Active | Non-toxic | Active | Active | inactive | inactive | inactive | Non-toxic | 100 | Non-toxic | Non-toxic | Active | 15.1 | 4 | – | 40 | 19 | – | –
5 | CN1C(=O)OC(C)(C)C1=O [TRIMETHADIONE] | – | – | – | – | – | – | – | – | – | – | – | – | – | 627 | 0.5 | – | – | – | – | –
6 | CCCCNC(=O)C(O)(c1ccccc1)c1ccccc1 | Non-toxic | Active | Non-toxic | inactive | Active | inactive | inactive | inactive | Non-toxic | 100 | Non-toxic | Non-toxic | – | – | – | – | – | – | 100 | –
7 | CC(C)(O)C(=O)NCCc1ccccc1 | Non-toxic | Active | Non-toxic | Active | Active | inactive | Active | inactive | Non-toxic | – | Non-toxic | Non-toxic | – | 53.9 | 1 | Active | – | – | 100 | –
8 | CCCN1C(=O)C(C)(C)OS1(=O)=O | Non-toxic | Active | Non-toxic | inactive | Active | inactive | inactive | inactive | Non-toxic | – | Non-toxic | Non-toxic | Active | – | – | inactive | – | – | – | –
9 | CCCCN1C(=O)C(C)(C)OS1(=O)=O | Non-toxic | Active | Non-toxic | inactive | Active | Active | Active | Active | Non-toxic | – | Non-toxic | Non-toxic | inactive | 0.06 | 2 | Active | 10000 | 4700 | – | 90
10 | CC(C)(O)C(=O)NC1CCCCC1 | Non-toxic | Active | Non-toxic | inactive | Active | inactive | inactive | inactive | Non-toxic | 100 | Non-toxic | Non-toxic | – | 25.2 | 0.5 | – | – | – | 100 | –
11 | CC(C)(O)C(=O)NCc1ccccc1 | Non-toxic | Active | Non-toxic | Active | inactive | Active | Active | inactive | Non-toxic | – | Non-toxic | Non-toxic | – | 9.1 | 0.25 | Active | – | 30 | 100 | –
12 | CCCCNC(=O)C(C)(C)O | Non-toxic | inactive | Non-toxic | inactive | Active | Active | Active | Active | Non-toxic | – | Non-toxic | Non-toxic | – | 44.6 | 6 | Active | – | – | 100 | –
